The list is not random: actives were taken first. Their share in the collection is about 4.6%.
p47phox inh: p47phox (human) inhibition. AID 1274. actives 0.53% (n = 220,000). p47phox/p22phox peptide binding, fluorescence polarization, 2 h. inhibition, % at 24.7 µM;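 active = inhibition above about 30%, limit read from the data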;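 also: 0% = p47phox with labelled peptide and 100% = labelled peptide alone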
Target sequence (P14598 whole entry, looked up): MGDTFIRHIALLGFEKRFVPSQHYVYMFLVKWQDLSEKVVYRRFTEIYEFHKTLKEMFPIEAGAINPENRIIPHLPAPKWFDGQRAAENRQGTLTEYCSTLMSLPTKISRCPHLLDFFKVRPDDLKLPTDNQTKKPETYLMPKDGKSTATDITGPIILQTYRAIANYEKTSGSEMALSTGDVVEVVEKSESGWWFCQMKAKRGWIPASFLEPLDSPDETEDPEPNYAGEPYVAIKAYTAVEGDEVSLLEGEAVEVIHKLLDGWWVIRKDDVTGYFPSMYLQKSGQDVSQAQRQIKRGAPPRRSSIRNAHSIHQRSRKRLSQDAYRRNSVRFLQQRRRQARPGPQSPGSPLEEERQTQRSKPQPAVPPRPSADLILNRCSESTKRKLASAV
Biofilm kill mix: mixture kills Candida albicans biofilm cells; C. albicans biofilm persisters + clotrimazole, fluorescence viability; primary screen in compound mixtures of four per well; inhibition, % at 7.6 µM; actives 0.02% (n = 120,000); AID 1242;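 active = inhibition above 30.3% in the primary screen of four-compound pools, then above 30% when the compound was retested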;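 also: compounds exposed to preformed 24 h biofilms for 48 h; 0% = untreated biofilm control and 100% = clotrimazole plus chlorhexidine kill blank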
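System: C. albicans CAF4-2 wild-type biofilms; Medium: RPMI/MOPS medium, pH 7.0; Reagent: Clotrimazole, 50 µg/mL; Times: biofilm formation 24 h, compound exposure 48 h, 37 °C; Detection: 2-h Alamar Blue fluorescence, 535/590 nm excitation/emission; Evaluation: percent inhibition of biofilm viability.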
Hck-Nef inh: human Hck-Nef kinase inhibition | P08631 | Recombinant Hck-YEEI plus Nef, Z-Lyte FRET kinase assay | inhibition, % at 20 µM | actives 0.68% (n = 220,000);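 active = Hck-Nef kinase inhibition above about 50%, limit read from the data; inactive = inhibition below that limit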;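 also: 0% = DMSO with Hck plus Nef and 100% = Hck alone without Nef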
WT yeast gro inh: growth inhibition of WT yeast, mitochondrial fusion screen; inhibition, % at 10 µM; mitochondrial fusion phenotypic screen, WT strain; actives 2.1% (n = 190,000); in the data active = inhibition above about 58%; tested in S. cerevisiae
RAM network inh: inhibitors of the yeast RAM network; AID 868; S. cerevisiae dse1pr::URA3 reporter, 5-FOA growth OD615, 2 d; analog-sensitive cbk1-as2 kinase mutant strain; inhibition, % at 50 µM; actives 1.8% (n = 190,000);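 active = inhibition above a set limit, 3 SD over mean compound inhibition, cut at about 8.4% in these data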;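 also: 0% = DMSO-only wells with no growth and 100% = 10 µM 1-NA-PP1 full growth; inhibition rescues growth on 5-FOA so higher OD means more RAM inhibition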
Arbovirus anti: arbovirus infection inhibition. arbovirus infection cell-based antiviral screen. inhibition, % at 10 µM. actives 0.37% (n = 200,000); in the data active = inhibition above about 30%
An asterisk follows results filed as active; / = no result given.

SMILES | p47phox inh | Biofilm kill mix | Hck-Nef inh | WT yeast gro inh | RAM network inh | Arbovirus anti
NC(=S)N1OC[C@@H]2COc3ccc4ccccc4c3[C@@H]21 | -10 | 9 | 0 | 42 | 0 | 4
COc1ccc(C(C(=O)Nc2ccc(C(C)C)cc2)N(C)C(=O)c2ccc(=O)[nH]c2)cc1 (stereo not given) | -13 | 22 | 25 | -3 | 9.0* | 15
CCOC(=O)C1(Cc2cccc(OC)c2)CCN(Cc2ccc(C)s2)CC1 | -2 | 14 | 2 | 26 | 2 | 1
CN1CCN(C(=O)c2ccc3c(=O)n(-c4ccc(F)cc4)c(=S)[nH]c3c2)CC1 | -2 | 25 | 1 | -8 | 1 | 2
CN1CCC(NC(=S)NC2CC2)CC1 | 0 | 12 | 4 | -3 | 1 | 2
O=C(OCc1nc2ccc(Cl)cc2n1CCO)c1ccc(O)cc1 | -6 | 8 | -1 | 9 | 0 | 6
O=C(Nc1ccccc1Oc1ccccc1)c1cc([N+](=O)[O-])ccc1Cl | -3 | 18 | 0 | 76* | 5 | 6
Cc1cc(S(=O)(=O)Nc2ccc3ccccc3c2)c(C)s1 | -10 | / | -2 | 32 | 9.2* | 6
CC(C)(C)n1nnnc1C(c1ccc(C(F)(F)F)cc1)N(Cc1ccc(F)cc1)Cc1ccco1 (stereo not given) | -11 | 11 | -10 | 20 | 7 | 32*
O=C(Oc1cccc(Nc2ncnc3ccccc23)c1)c1ccccc1Cl | -20 | / | 31 | 59* | 0 | -3
CCOc1ccc(Nc2nc(N3CCCCC3)nc(N3CCCCC3)n2)cc1 | -14 | / | 2 | 61* | -1 | 3
COc1ccccc1/C=C1\SC(=S)N(CCC(=O)NC2=NCCS2)C1=O | -58 | 16 | 2 | 3 | 5 | 0
COc1ccc(NS(=O)(=O)c2ccc3c(c2)Cc2ccccc2-3)cn1 | -29 | / | 4 | 60* | 3 | 22
CC(C)OC(=O)CC(=O)CSc1nc2c(cc1C#N)CCC2 | -8 | / | 3 | -11 | 1 | -2
CCOC(=O)C1=C(O)/C(=C\c2ccc(CNC(=O)C(=O)Nc3ccccc3)o2)N=C1C | -13 | / | 10 | 2 | 2 | 10
CC1CCc2nc3ccc(S(=O)(=O)N4CCC(C(=O)N5CCCCCC5)CC4)cc3c(C(=O)O)c2C1 (stereo not given) | -3 | 19 | -13 | 4 | 2 | 4
CC1CCCCC12NC(=O)N(CC(=O)Nc1sc3c(c1C(N)=O)CCC3)C2=O (stereo not given) | -62 | / | 9 | 12 | 3 | 19
Cc1ccc(C(=O)Nc2nn(C)c3cccc(F)c23)cc1 | 1 | 10 | -13 | / | / | /
CCOC(=O)C1=C(C)Nc2sc(C(=O)c3ccc(F)cc3)c(N)c2C1c1ccc(C(=O)OC)cc1 (stereo not given) | -26 | 7 | 1 | 87* | 8 | -4
O=C(Nc1c2c(nn1-c1ccc(F)cc1)CS(=O)C2)c1ccc(S(=O)(=O)N2CCOCC2)cc1 (stereo not given) | 1 | 10 | 16 | 2 | 1 | 21
CSc1ccccc1NC(=O)CO/N=C(\C)c1cc2ccccc2o1 | -3 | 7 | 2 | 54 | 9.2* | 38*
CCOc1ccc(CO/N=C/c2c(C)[nH]c(=O)[nH]c2=O)cc1 | -9 | 25 | -4 | 6 | 5 | 0
Cc1ccc(-c2nn(-c3ccccc3)cc2/C=C(\C#N)C(=O)NCc2ccccc2)cc1 | -8 | 8 | 13 | 7 | 6 | -22
COc1ccc(S(=O)(=O)Nc2ccc3ccccc3c2)cc1C | -16 | / | 7 | 79 | 5 | -35
CC(C)(C)c1ccc(NC(=O)c2ccccc2)c([N+](=O)[O-])c1 | -2 | 5 | 20 | 66* | 3 | -5
SMILES | p47phox inh | Biofilm kill mix | Hck-Nef inh | WT yeast gro inh | RAM network inh | Arbovirus anti
Fc1ccc(F)c(C2=NNC(=Nc3ccccc3F)SC2)c1 | -9 | 13 | 1 | 63* | 1 | -23
Clc1ccccc1CSc1cc2c(nn1)-c1ccccc1CC2 | -2 | / | 1 | 12 | 10* | -2
C=CCNC(=S)NNC(=O)COc1ccc(Cl)cc1Cl | 1 | 18 | 0 | 68* | 0 | -1
COc1cc(-c2nnc(-c3ccc(S(=O)(=O)c4ccccc4)cc3)o2)cc(OC)c1OC | -11 | / | -1 | -7 | 2 | 9
O=C(Nc1ccc(Cl)c(Cl)c1)Nc1ccccc1O | -31 | 5 | 6 | / | / | /
CCC/C(=N/NC(=O)c1ccccc1Cl)c1ccccc1 | -2 | 15 | 5 | -16 | 2 | -8
Cc1cc(-c2sccc2Br)nc(-n2cccc2)n1 | -7 | 19 | -2 | 69* | 2 | 6
O=C(COc1ccc(Cl)cc1Cl)NCC(=O)N/N=C/c1c[nH]c2ccccc12 | -4 | 5 | 3 | -1 | 9.8* | -3
CCOC(=O)c1ccc(NC(=O)CCc2c(C)nc3ncnn3c2C)cc1 | -5 | / | 1 | -18 | -1 | 11
COC(=O)c1ccccc1NC(=S)NC(=O)COc1ccc(C(C)C)cc1 | 1 | 2 | 3 | -4 | 9.2* | 2
CCOc1ccc(-n2cc(C(=O)Nc3cccc(Cl)c3)c3cc(OC)c(OC)cc3c2=O)cc1 | -2 | / | 4 | 1 | 8.9* | -5
COCCn1c(-c2ccccc2)cnc1SCC(=O)Nc1cccc2ccccc12 | -1 | -12 | 3 | 20 | -1 | 38*
CCCc1ccc(-c2cc(C(=O)N/N=C/c3ccc([N+](=O)[O-])o3)c3ccccc3n2)cc1 | -1 | / | 2 | 63* | 1 | -24
COc1cccc(CC2(CO)CCCN(Cc3cn[nH]c3-c3cc(C)ccc3C)C2)c1 (stereo not given) | -10 | 19 | 21 | 1 | 0 | -5
COc1ccc2[nH]c(C)c(CCNC(=S)Nc3cc(C)ccc3C)c2c1 | -7 | 11 | -5 | 5 | 3 | -6
CCc1cc2c(SCC(=O)c3ccccc3)ncnc2s1 | -7 | 14 | 11 | 23 | 1 | -4
N#C/C(=C\c1cn[nH]c1-c1ccc(Cl)cc1)C(=O)NCc1ccccc1 | -18 | / | 2 | 4 | 2 | 37*
CCCCn1c(N)c(C(=S)NC(=O)CC(C)(C)C)c(=O)n(C)c1=O | -5 | 19 | 1 | 68* | 0 | -21
O=C(OCc1cccc2ccccc12)C1CC(=O)N(c2ccccc2)C1 (stereo not given) | -6 | / | -17 | -25 | 11* | 2
Clc1cccc(Cl)c1CSc1cc2c(nn1)-c1ccccc1CC2 | 2 | / | 1 | 35 | 7 | 16
CN(C)c1ccnc2c[cH-]cc12.[Fe].c1ccc(-[c-]2[c-](-c3ccccc3)[c-](-c3ccccc3)[c-](-c3ccccc3)[c-]2-c2ccccc2)cc1 (stereo not given) | 90* | 15 | 16 | / | / | /
CCOC(=O)c1cn(-c2ccc(F)c(F)c2F)c2c(F)c(F)c(F)cc2c1=O | -8 | / | -18 | 5 | 3 | 4
CCc1c(C)sc(NC(=S)N2CC(C)OC(C)C2)c1C(=O)OC (stereo not given) | -3 | 9 | 2 | 64* | 11* | 24
COC(=O)c1cc(NC(=O)CN(c2cccc(OC)c2)S(=O)(=O)c2ccccc2)ccc1Cl | -9 | 19 | 0 | 25 | 8.9* | 3
Cc1noc(C)c1COC(=O)CCN1c2ccccc2Sc2ccccc21 | -1 | / | 2 | 39 | 10* | 9
COC(=O)c1ccccc1NC(=O)c1cc(-c2ccc(O)cc2)on1 | -14 | / | -1 | -22 | 4 | 48*
S=C(NCc1ccc2[nH]c3c(c2c1)CCCC3)Nc1ccccc1Cl | -4 | 0 | -3 | 41 | 4 | -9

Source: PubChem (several laboratories)
